Results on 17 compounds are retold here after ChEMBL document CHEMBL1136739, “Modes of methyleneoxy bridging and their effect on tetrahydronaphthalene lignan cytotoxicity” (2003).

Test [1] deals with Panel (Carcinoma cell lines). Briefly: Mean graph midpoint for growth inhibition of all human cancer cell lines. In kind it is functional. The method, boiled down: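 Mean graph midpoint: the average GI50 (molar) over all human cancer cell lines successfully tested in the 60 cell line panel, expressed as log GI50.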
Test [2] concerns MDA-MB-435 (human). Put plainly: Cytotoxicity against breast MDA-MB-435 cell line.
In test [3] the test system is SR. Briefly: Cytotoxicity against leukemia SR cell line. In kind it is functional. To be noted: Homo sapiens. The method, boiled down:
(§1)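 Tested in the 60 human cancer cell line panel, after a preliminary one-dose screen in three cell lines. The value is the molar concentration giving 50% growth inhibition (GI50), reported as log GI50 for each cell line.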

Test [4] concerns SF-539. Put plainly: Cytotoxicity against CNS SF-539 cell line. Type of test: functional. To be noted: Homo sapiens. Put shortly:
as §1

Test [5] relates to UACC-62. Briefly: Cytotoxicity against melanoma UACC-62 cell line. To be noted: Homo sapiens. In kind it is functional. Put shortly:
as §1

The test system of test [6] is OVCAR-3. Briefly: Cytotoxicity against ovarian OVCAR-3 cell line. In kind it is functional. To be noted: Homo sapiens. Put shortly:
as §1

Test [7] deals with SNB-75. Briefly: Cytotoxicity against prostate CNS SNB-75 cell line. Type of test: functional. To be noted: Homo sapiens. The method, boiled down:
as §1

The subject of test [8] is DU-145. Put plainly: Cytotoxicity against prostate DU-145 cell line. In kind it is functional. The note with it: Homo sapiens. Put shortly: as §1
Test [9] has as its system HOP-62. Briefly: Cytotoxicity against lung HOP-62 cell line. In kind it is functional. The note with it: Homo sapiens. Put shortly:
as §1

In test [10] the test system is OVCAR-4. Put plainly: Cytotoxicity against […] OVCAR-4 cell line. In kind it is functional. The note with it: Homo sapiens. Put shortly: as §1
In test [11] the test system is SN12C. Put plainly: Cytotoxicity against renal SN12C cell line. Type of test: functional. The note with it: Homo sapiens. Put shortly:
as §1

In test [12] the test system is NCI-H322M. Put plainly: Cytotoxicity against lung […] cell line. In kind it is functional. The note with it: Homo sapiens. Put shortly: as §1
For test [13], the system named is HCT-116. Put plainly: Cytotoxicity against colon HCT116 cell line. In kind it is functional. The note with it: Homo sapiens. The method, boiled down:
as §1

The mark [14] stands for this setting: in the assay text read “CNS” for “prostate CNS”.

Some results are limits rather than exact numbers.

In turn, `COc1cc2c(cc1OC)[C@@H]1OC[C@H]([C@@H]2c2cc(OC)c(OC)c(OC)c2)[C@@H]1CO` gave a GI50 in test [1] of over 100 µM.
Take `COc1cc2c(cc1OC)[C@H]1c3cc(OC)c(OC)c(OC)c3OC[C@H]1[C@H](CO)C2`: the GI50 in test [2] is 18.2 µM; in test [1], 20 µM; in test [3], 18.2 µM; in test [4], 24.5 µM; in test [5] it was 20 µM; in test [6], 15.1 µM. Besides, the GI50 in test [7] (setting [14]) is 3.63 µM; in test [8], 22.9 µM; in test [9] it was 60.3 µM; in test [10], 1.95 µM; in test [11], 25.1 µM; in [12] it was 8.71 µM. This compound showed a GI50 in test [13] of 22.4 µM.
As for `COc1cc([C@]23OC[C@H](Cc4cc5c(cc42)OCO5)[C@@H]3CO)cc(OC)c1OC`, the GI50 in test [2] was 0.295 µM; in test [1], 4.07 µM; in test [3], 0.589 µM; in test [4] it was 2.51 µM; in test [5], 4.27 µM; in test [6] it was 1.45 µM. Further, the GI50 was 2.69 µM in test [7] (setting [14]); 2.63 µM in [8]; 4.37 µM in test [9]; 23.4 µM in [10]; 6.17 µM in [12]; 2.88 µM in test [13].
`COc1cc2c(c(OC)c1OC)OC[C@H]1[C@H](COC(C)=O)Cc3cc4c(cc3[C@@H]21)OCO4`: the GI50 in [2] was 39.8 µM; in [1] it was 40.7 µM; in test [3], 21.9 µM; in test [4], 57.5 µM; in test [5] it was 31.6 µM; in test [6], 56.2 µM. Further, the concentration for 50% growth inhibition (GI50) was 70.8 µM in [8]; 67.6 µM in [9]; 47.9 µM in test [10]; 40.7 µM in test [11]; 61.7 µM in [13].
Turning to `COc1ccc(C23OCC24C2COC(c5cc(OC)c(OC)cc53)C24)cc1OC` (stereo unspecified), the GI50 in [2], in [1], in [4], in test [5], in test [6] and in [8] was over 100 µM in each case. The GI50 in test [9] and in test [13] was over 100 µM each time.
Turning to `COc1cc([C@]23OC[C@H](Cc4cc5c(cc42)OCO5)[C@@H]3C)cc(OC)c1OC`, the GI50 is 0.851 µM in test [1]; 0.148 µM in test [3]; 0.407 µM in test [5]; 0.186 µM in test [6]; 0.38 µM in test [7]; 0.479 µM in [8]. Besides, the GI50 in test [9] is 0.794 µM; in [10], 0.38 µM; in test [11], 5.37 µM; in test [12] it was 2.14 µM; in test [13], 0.437 µM.
In the case of `COc1cc2c(cc1OC)C1(c3cc(OC)c(OC)c(OC)c3)OCC13C1COC2C13` (stereo unspecified), the GI50 is 19.5 µM in test [2]; 41.7 µM in test [1]; 31.6 µM in [4]; 69.2 µM in test [5]; 30.2 µM in test [6]; 29.5 µM in test [8]. The GI50 in test [9] was 70.8 µM; in test [11] it was 34.7 µM; in [13], 28.2 µM.
Consider `COc1cc2c(cc1OC)[C@]1(c3cc(OC)c(OC)c(OC)c3)OC[C@H](C2)[C@@H]1CO`, for which the GI50 in [2] was 6.76 µM; in [1], 47.9 µM; in [3], 44.7 µM; in test [4], 17.8 µM; in test [5], 63.1 µM; in test [6] it was 24 µM. For the same compound, the GI50 in test [8] was 30.2 µM; in test [9] it was 47.9 µM; in [10] it was 77.6 µM; in test [11] it was 58.9 µM; in [12] it was 43.7 µM; in test [13], 30.2 µM.
As to `COc1cc(C23OCC24C2COC(c5cc6c(cc53)OCO6)C24)cc(OC)c1OC` (stereo unspecified), the GI50 in test [2] is under 0.01 µM; in test [1] it was 0.0182 µM; in test [4], under 0.01 µM; in [5], under 0.01 µM; in test [6], under 0.01 µM; in [8], under 0.01 µM. The GI50 in test [9] and in [13] was under 0.01 µM in each case.
Consider `COc1ccc([C@]23OC[C@H](Cc4cc(OC)c(OC)cc42)[C@@H]3C)cc1OC`, for which the GI50 is 3.8 µM in test [1]; 1.95 µM in test [4]; 6.92 µM in [5]; 2.4 µM in test [6]; 3.89 µM in test [8]; 2.4 µM in test [9]. For the same compound, the GI50 in test [11] is 12 µM; in [13], 2.75 µM.
Consider `COc1cc([C@@H]2c3cc4c(cc3[C@H]3OC[C@@H]2[C@@H]3CO)OCO4)cc(OC)c1OC`, for which the GI50 in test [2] was 6.76 µM; in test [1], 32.4 µM; in [4] it was 17.8 µM; in test [5], 18.2 µM; in [6], 24 µM; in test [8], 30.2 µM. Moreover, the values for the concentration for 50% growth inhibition (GI50) in [9], in [11] and in test [13] were 47.9 µM, 58.9 µM and 30.2 µM, respectively.
`COc1cc2c(c(OC)c1OC)OC[C@H]1[C@H](CO)Cc3cc4c(cc3[C@@H]21)OCO4`: the GI50 was 19.1 µM in test [2]; 30.9 µM in [1]; 5.13 µM in [3]; 20.9 µM in test [4]; 25.7 µM in test [5]; 25.1 µM in [6]. Moreover, the GI50 is 42.7 µM in test [7] (setting [14]); 37.2 µM in test [8]; 52.5 µM in test [9]; 39.8 µM in [10]; 44.7 µM in [11]; 47.9 µM in test [12]. Also, in test [13], growth was halved (GI50) at 30.2 µM.
On to `COc1cc([C@]23OC[C@H](Cc4cc5c(cc42)OCO5)[C@@H]3COC(C)=O)cc(OC)c1OC`, for which the GI50 in [2] is 0.468 µM; in [1], 3.89 µM; in [3], 0.759 µM; in [4], 1.74 µM; in test [5], 2.95 µM; in test [6] it was 2.14 µM. Moreover, the GI50 in test [7] (setting [14]) was 2 µM; in test [8], 4.57 µM; in [9], 4.27 µM; in [10], 4.27 µM; in [11], 5.01 µM; in [12], 4.37 µM. In addition, halving of growth in test [13] (GI50) required 2.34 µM.
With `COc1cc([C@]23OC[C@H](Cc4cc5c(cc42)OCO5)[C@H]3CO)cc(OC)c1OC`, the GI50 in [2] was 7.41 µM; in test [1] it was 10.5 µM; in test [4] it was 3.89 µM; in test [5] it was 0.0776 µM; in test [6] it was 0.182 µM; in [8], 4.47 µM. For the same compound, the GI50 in test [9] is 0.219 µM; in [11], 4.79 µM; in [13], 0.0437 µM.
Consider `COc1cc2c(c(OC)c1OC)OC[C@@H]1[C@H]2c2cc3c(cc2C[C@H]1C)OCO3`, for which the 50% growth inhibitory concentration (GI50) in [2] was 11.5 µM; in test [1], 38 µM; in test [3], 19.1 µM; in test [4] it was 20.9 µM; in [5], 30.2 µM; in test [6], 33.1 µM. For the same compound, the 50% growth inhibitory concentration (GI50) in test [7] (setting [14]) was 12.3 µM; in test [8], over 75.9 µM; in test [9] it was over 75.9 µM; in test [10] it was 37.2 µM; in [11] it was over 75.9 µM; in [12] it was over 75.9 µM. Further, the GI50 in [13] was 31.6 µM.
Turning to `COc1cc([C@@H]2c3cc4c(cc3[C@@H]3OC[C@H]2[C@@H]3CO)OCO4)cc(OC)c1OC`, the GI50 is 3.89 µM in test [2]; 23.4 µM in [1]; 15.5 µM in test [4]; 26.9 µM in test [5]; 14.5 µM in [6]; 39.8 µM in test [8]. Also, the results for the 50% growth inhibitory concentration (GI50) in [9], in [11] and in test [13] were 19.1 µM, 31.6 µM and 29.5 µM, respectively.
Regarding `COc1cc([C@]23OC[C@H](Cc4cc5c(cc42)OCO5)[C@H]3COC(C)=O)cc(OC)c1OC`, the GI50 in [2] was 1.86 µM; in [1], 12.3 µM; in test [4], 19.1 µM; in test [5] it was 10 µM; in test [9] it was 25.1 µM; in test [11], 25.7 µM. In addition, the GI50 in test [13] was 13.8 µM.
